Bioassay records deposited in PubChem by several laboratories.
In the library only some 2.6% were active in any assay of this set; here they are far more common.
MC4R antag cAMP: human MC4R antagonism in cAMP assay; inhibition, % at 6.5 µM; 360,000 compounds, 0.48% hits; P32245; MC4R-expressing cells, MTII-stimulated cAMP, LANCE TR-FRET;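 active = inhibition above its plate's cutoff, the mean of tested wells on that plate plus 3 SD, cut at about 29% in these data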
Target sequence (P32245 whole entry, looked up): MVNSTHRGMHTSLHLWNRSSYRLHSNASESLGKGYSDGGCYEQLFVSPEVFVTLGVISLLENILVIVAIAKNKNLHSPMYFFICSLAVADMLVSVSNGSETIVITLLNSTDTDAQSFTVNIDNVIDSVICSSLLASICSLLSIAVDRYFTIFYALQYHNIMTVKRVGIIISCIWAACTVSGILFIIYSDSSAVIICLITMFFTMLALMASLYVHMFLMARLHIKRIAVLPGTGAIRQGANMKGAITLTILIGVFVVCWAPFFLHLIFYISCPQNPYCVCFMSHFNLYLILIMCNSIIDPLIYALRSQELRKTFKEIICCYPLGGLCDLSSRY
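System: U2OS cells stably expressing human melanocortin 4 receptor (MC4R). Reagent: Melanotan II challenge after compound preincubation. Doses: 6.5 µM. Times: 30-min compound, 1-h challenge, 1-h detection, room temperature. Measured by: TR-FRET with Eu-cAMP and labeled anti-cAMP, 671 nm. Replicates: singlicate.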
EP2 mod: EP2 receptor (human) modulation; P43116; EP2-expressing cells, cAMP HTRF FRET, PGE2 co-stimulation; induction, % at 25 µM; 260,000 compounds, 0.83% hits; AID 940;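 active = compounds whose cAMP rise, as percent of the full-agonist control response, exceeds 60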;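 note: rat C6 glioma line stably carrying human EP2 under a CMV promoter; the protocol text gives 20 µM as final concentration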
Target sequence (P43116 whole entry, looked up): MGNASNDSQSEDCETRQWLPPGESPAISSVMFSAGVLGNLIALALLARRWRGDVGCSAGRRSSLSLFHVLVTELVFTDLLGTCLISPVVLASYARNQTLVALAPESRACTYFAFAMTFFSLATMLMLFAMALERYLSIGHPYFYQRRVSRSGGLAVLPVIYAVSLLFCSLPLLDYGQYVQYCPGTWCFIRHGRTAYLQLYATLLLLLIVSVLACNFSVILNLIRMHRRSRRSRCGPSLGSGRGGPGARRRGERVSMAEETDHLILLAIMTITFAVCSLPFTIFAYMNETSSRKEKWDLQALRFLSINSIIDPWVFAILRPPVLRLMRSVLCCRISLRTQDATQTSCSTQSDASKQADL
MC4R ag barr: human MC4R agonism via beta-arrestin; U2OS MC4R beta-arrestin complementation, luminescence; percent of melanotan II response, DMSO zero; P32245; AID 540308; 360,000 compounds, 0.98% hits; activation, % at 8.9 µM;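 active = activation above a per-plate cutoff, the mean activation of sample wells on that plate plus 3 SD, cut at about 8% in these data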
EP2 antag: inhibitors of human EP2 prostaglandin E2 receptor; P43116; C6 glioma cells expressing human EP2, cAMP TR-FRET; cells stimulated with saturating PGE2; inhibition, % at 25 µM; 260,000 compounds, 0.52% hits;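 active = percent inhibition above 40 after rounding to a whole number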;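 note: rat C6 glioma host cells with rolipram phosphodiesterase inhibitor present; the protocol text gives 20 µM as final concentration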
Granule exo inh: lytic granule exocytosis inhibition. TALL-104 LAMP-1 surface exposure, flow cytometry; cells stimulated with thapsigargin and PMA. 360,000 compounds, 0.66% hits. inhibition, % at 10 µM. AID 651702;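 active = inhibition above about 55%, limit read from the data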
T cell modulator: T cell immune modulators affecting CD8 T cell-vesicle binding; 330,000 compounds, 0.068% hits; response (vesicle binding), % at 7 µM; 2C CD8+ T cell-vesicle binding, flow cytometry; stronger effect = lower value;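 active = response, share of CD8 T cells binding vesicles, and their 90th percentile fluorescence all below set limits, cut at about 80% in these data, passing the limit was not always enough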;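 note: values below 100% mean blocked vesicle binding to the CD8+ T cells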
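Material: 2C TCR transgenic mouse naive CD8+ T cells, MACS-purified. Also added: QL9-charged Drosophila Ld/ICAM-1/B7-1 vesicles. Timing: binding 1.5 h at 37 °C. Measured by: high-throughput flow cytometry with anti-B7-1 and anti-CD8 staining. Read-out: percent CD8+ FL2 mean versus row control. Controls: Unloaded micro-vesicles (low), QL9 vesicles with 0.7% DMSO (high).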
Granule exo CP1: lytic granule exocytosis inhibition | inhibition, % at 10 µM | TALL-104 cells, LAMP-1 externalization, flow cytometry; stimulated with PMA plus thapsigargin | shares compounds with Granule exo inh | 1,500 compounds, 11% hits | AID 651954; in the data active = inhibition above about 60%
Large screens that a line does not name were inactive (follow-up assays come after a bar, where shown).

Cc1ccc2nc(Nc3nc(-c4ccccc4)cc(=O)[nH]3)nc(C)c2c1	none
Clc1ccccc1C1Nc2cccc3cccc(c23)N1	none (no result: EP2 mod, EP2 antag)
CC1CCc2c(sc3nc(C4CC4)n4c(SCC(=O)NCc5ccco5)nnc4c23)C1 (stereo not drawn)	none (no result: MC4R antag cAMP, MC4R ag barr, Granule exo inh, T cell modulator)
COc1ccc(NC(=S)N(CCCN2CCCC2)Cc2cccn2Cc2ccc(Cl)cc2)cc1Cl	Granule exo inh 69 | Granule exo CP1 inactive
COc1ccccc1C(OC(=O)c1cccs1)C(=O)NCC1CCCO1 (stereo not drawn)	Granule exo inh 61 (no result: EP2 antag) | Granule exo CP1 inactive
Cc1ccc(CNC(=O)N2CCN(c3ccc(C)cc3)CC2)cc1	none (no result: EP2 mod, EP2 antag)
CCOC(=O)C(C(=O)OCC)C(C(=O)OCC)N1CCOCC1 (stereo not drawn)	Granule exo inh 88 | Granule exo CP1 inactive
CCOC(=O)c1cc(-c2cccc([N+](=O)[O-])c2)on1	Granule exo inh 66 | Granule exo CP1 inactive
CCOC(=O)C1CCN(C(=O)Cn2cnc3sc(C)c(S(=O)(=O)N4CCOCC4)c3c2=O)CC1	none (no result: EP2 mod, EP2 antag)
CN(Cc1ccc2ccccc2c1)C(=O)c1ccc(C(F)(F)F)cc1	Granule exo inh 59.8 (no result: EP2 mod, EP2 antag) | Granule exo CP1 inactive
CSc1ccccc1NC(=O)c1ccccn1	none
Cc1ccc2oc(=O)n(CCOc3ccccc3C)c2c1	Granule exo inh 64.5 | Granule exo CP1 inactive
CCN(CC)c1cc(C)c2cc(NC(=O)c3cccs3)ccc2n1	Granule exo inh 67 | Granule exo CP1 inactive
Cc1ccc(S(=O)(=O)c2nc(-c3ccco3)oc2SCC(=O)NCC2CCCO2)cc1 (stereo not drawn)	Granule exo inh 89 | Granule exo CP1 inactive
COc1ccc(CN(C)C(=O)c2ccc(Oc3ccccc3)cc2)cc1F	Granule exo inh 66.8 (no result: EP2 mod, EP2 antag) | Granule exo CP1 inactive
COc1cc(C)nc(Oc2ccc(=O)n(C)n2)n1	none (no result: T cell modulator)
OC(COc1c(Cl)cc(Cl)cc1Cl)CN1CCCCC1 (stereo not drawn)	none
N=c1c2c(-c3ccccc3)c(-c3ccccc3)n(Cc3ccco3)c2ncn1Cc1ccco1	Granule exo inh 91.0 | Granule exo CP1 inactive
CCOc1ccc(C(=O)CCC(=O)Nc2ncccc2O)cc1	none (no result: EP2 mod, EP2 antag)
CCOCCCNC(=O)N1CCOCC1	none
Cc1ccc(Cn2ccc(=O)c(OCc3ccccc3)c2C)cc1	none
CCCCn1c(CN2CCN(c3ccccc3)CC2)nc2c1c(=O)n(C)c(=O)n2C	none
CCN(CC)CCOC(=O)c1ccc(NC(=O)CCCN2C(=O)/C(=C\c3cccs3)SC2=S)cc1	none (no result: EP2 mod, EP2 antag)
COCCNC(=O)C1CCCN(Cc2ccc(C(C)C)cc2)CC1 (stereo not drawn)	Granule exo inh 68 (no result: EP2 mod, EP2 antag, T cell modulator) | Granule exo CP1 inactive
NC(=O)CC[C@H](NC(=O)c1ccc(F)cc1)C(=O)OCC(=O)Nc1c(F)c(F)c(F)c(F)c1F	none
COc1cc(CN2CCC(C(=O)NCCC(C)C)CC2)ccc1OCc1ccccc1	Granule exo inh 63 (no result: EP2 mod, EP2 antag) | Granule exo CP1 inactive
COc1cc2c(cc1OC)CN(c1ccc([N+](=O)[O-])cc1Cl)CC2	Granule exo inh 70 | Granule exo CP1 inactive
CCOC(=O)c1c(CSc2ccccc2)oc2cc(Br)c(O)c(CN(C)C)c12	none
O=C(CCN1CCN(c2ccccc2)CC1)c1ccc(Br)cc1	Granule exo inh 56 (no result: EP2 mod, EP2 antag) | Granule exo CP1 inactive
COc1cccc(N/C(SCc2cccc([N+](=O)[O-])c2)=C(/C#N)C(N)=O)c1	none
COc1cc(OC)c2c(=O)cc(-c3ccccc3)oc2c1	none (no result: EP2 antag)
O=C(Cc1cccs1)Nc1nc(-c2ccc(F)cc2F)cs1	Granule exo inh 64 | Granule exo CP1 inactive
CCCCn1c(=O)[nH]c(=O)c2c1nc(-c1ccc(-c3ccccc3Br)o1)n2CCOC	Granule exo inh 56 | Granule exo CP1 inactive
CCCOc1ccc(N2C(=O)CC(N3CCN(CCN=CC4=C(O)CC(C)(C)CC4=O)CC3)C2=O)cc1 (stereo not drawn)	none
COc1cc2cc(C(c3nnnn3C3CCCC3)N3CCc4ccccc43)c(=O)[nH]c2cc1OC (stereo not drawn)	none (no result: EP2 antag)
COc1ccc(C(=O)C2CCCN(C(=O)c3cccnc3OC)C2)cc1F (stereo not drawn)	Granule exo inh 76.7 | Granule exo CP1 inactive
CC(=O)c1ccc(NC(=S)NC(C)c2ccc(Cl)cc2Cl)cc1 (stereo not drawn)	none
CC(C)Nc1ccc(Nc2ccnc3cc4ccccc4cc23)cc1	MC4R ag barr 8.5, Granule exo inh 78.9 | Granule exo CP1 inactive
CN(C(=O)COC(=O)c1ccc(C(C)(C)C)cc1)C1CCS(=O)(=O)C1 (stereo not drawn)	none (no result: EP2 mod, EP2 antag)
COC(=O)c1c(NC(=O)c2ccccc2OC)sc(C(=O)N2CCOCC2)c1C	Granule exo inh 68 (no result: EP2 mod, EP2 antag) | Granule exo CP1 inactive
Cc1cc(N2CCN(c3ccccc3)CC2)nc2ccccc12	Granule exo inh 89 (no result: EP2 mod, EP2 antag) | Granule exo CP1 inactive
O=C1S/C(=C\c2ccc(N3CCOCC3)o2)C(=O)N1c1ccccc1	Granule exo inh 68 | Granule exo CP1 inactive
CCc1ccc(-c2cc(C)no2)cc1S(=O)(=O)N1CCOc2ccccc21	Granule exo inh 89 (no result: EP2 mod, EP2 antag) | Granule exo CP1 inactive
COc1ccc(Cn2ccnc2CO)cc1[N+](=O)[O-]	none
COc1ccc(Cc2nnc(NC(=O)C3CCN(C(=O)c4ccco4)CC3)s2)cc1	Granule exo inh 57 (no result: EP2 mod, EP2 antag) | Granule exo CP1 inactive
CN1CCN(CC(O)COC(c2ccc(Cl)cc2)c2ccc(Cl)cc2)CC1 (stereo not drawn)	Granule exo inh 57.3 (no result: EP2 mod, EP2 antag) | Granule exo CP1 inactive
O=C(Nc1ccc(S(=O)(=O)NCc2ccco2)cc1)c1ccc2ccccc2n1	Granule exo inh 98 (no result: EP2 antag) | Granule exo CP1 inactive
Cc1[nH]c2ccccc2c1/C=C/c1nc2ccccc2c(=O)[nH]1	Granule exo inh 58 | Granule exo CP1 inactive
OCCC1CN(Cc2cnc(-c3ccc(Cl)cc3)nc2)CCN1C1CCCCC1 (stereo not drawn)	none
CC(=O)Nc1ccc2c(=O)n(-c3ccccc3)sc2c1	Granule exo inh 69 (no result: EP2 mod, EP2 antag, T cell modulator) | Granule exo CP1 62
CC(C)Oc1cccc(-c2cc(C(=O)N3CCN(S(C)(=O)=O)CC3)c3ccccc3n2)c1	none
Cc1onc(-c2ccccc2)c1C(=O)OCCOc1ccccc1F	Granule exo inh 80 (no result: EP2 mod, EP2 antag) | Granule exo CP1 inactive
